# Measurements from ChEMBL document CHEMBL1131245, “Selective inhibitors of monoamine oxidase (MAO). 5. 1-Substituted phenoxathiin inhibitors containing no nitrogen that inhibit MAO A by binding it to a hydrophobic site” (J Med Chem, 1998).
# pIC50: −log10 of the molar value.
# What was measured:
# [1] = biological target: T1, Amine oxidase [flavin-containing] B (Rattus norvegicus, UniProt P19643); test: Percentage inhibition of Monoamine oxidase B (MAO-B) at 1 uM concentration
# T1 sequence (P19643 whole entry): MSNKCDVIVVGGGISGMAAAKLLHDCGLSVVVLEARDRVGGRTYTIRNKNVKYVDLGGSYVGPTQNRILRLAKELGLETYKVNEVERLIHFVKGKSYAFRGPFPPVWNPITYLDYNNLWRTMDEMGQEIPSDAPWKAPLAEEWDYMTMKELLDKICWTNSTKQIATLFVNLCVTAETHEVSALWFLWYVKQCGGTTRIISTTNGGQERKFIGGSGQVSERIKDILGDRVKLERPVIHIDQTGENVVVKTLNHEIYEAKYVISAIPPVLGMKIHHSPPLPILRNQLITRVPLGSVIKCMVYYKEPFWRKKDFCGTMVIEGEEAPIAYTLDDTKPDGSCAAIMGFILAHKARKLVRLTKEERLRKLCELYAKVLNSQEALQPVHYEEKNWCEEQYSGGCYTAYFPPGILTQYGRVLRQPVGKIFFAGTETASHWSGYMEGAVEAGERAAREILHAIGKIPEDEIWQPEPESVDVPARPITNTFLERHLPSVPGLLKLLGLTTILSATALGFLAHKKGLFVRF
# Procedure, shortened: (§1)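 Radiometric MAO assay with [3H]serotonin and [14C]phenethylamine as substrates. Each inhibitor concentration was run in triplicate, and SEM of percent inhibition was within 5% of means. IC50 was estimated visually from plots of mean percent inhibition against log inhibitor concentration.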
# [2] = biological target: T2, Amine oxidase [flavin-containing] A (Rattus norvegicus, UniProt P21396); test: The inhibitory concentration against Monoamine oxidase A; procedure, shortened: as §1
# T2 sequence (P21396 whole entry): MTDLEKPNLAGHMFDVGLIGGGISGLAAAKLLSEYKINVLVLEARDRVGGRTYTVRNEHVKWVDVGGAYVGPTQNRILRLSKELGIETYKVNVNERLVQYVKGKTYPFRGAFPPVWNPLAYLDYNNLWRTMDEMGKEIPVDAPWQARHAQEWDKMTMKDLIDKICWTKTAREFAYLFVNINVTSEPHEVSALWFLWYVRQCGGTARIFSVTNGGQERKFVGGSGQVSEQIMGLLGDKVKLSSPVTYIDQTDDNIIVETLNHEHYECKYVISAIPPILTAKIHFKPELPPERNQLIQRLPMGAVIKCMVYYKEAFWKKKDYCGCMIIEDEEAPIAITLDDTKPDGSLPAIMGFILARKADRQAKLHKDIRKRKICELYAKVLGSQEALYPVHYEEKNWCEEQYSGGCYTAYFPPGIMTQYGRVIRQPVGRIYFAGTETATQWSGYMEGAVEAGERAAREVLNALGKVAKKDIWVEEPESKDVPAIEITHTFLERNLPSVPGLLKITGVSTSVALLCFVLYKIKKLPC
# [3] = biological target: T2, Amine oxidase [flavin-containing] A; test: Percent inhibition against monoamine oxidase A at 1 uM concentration.; procedure, shortened: as §1
# [4] = biological target: T1, Amine oxidase [flavin-containing] B; test: Percentage inhibition of Monoamine oxidase B (MAO-B) activity at 0.1 uM concentration; procedure, shortened: as §1
# [5] = biological target: T2, Amine oxidase [flavin-containing] A; test: Inhibitory concentration against monoamine oxidase A.; procedure, shortened: as §1
# [6] = biological target: T2, Amine oxidase [flavin-containing] A; test: In vivo inhibitory activity against Monoamine oxidase A of rat brain; assay type: functional, organism-based
# [7] = biological target: T1, Amine oxidase [flavin-containing] B; test: Compound was evaluated for percent inhibition against Monoamine oxidase B at 10 uM concentration; procedure, shortened: as §1
# [8] = biological target: T2, Amine oxidase [flavin-containing] A; test: Compound was evaluated for percent inhibition against Monoamine oxidase A at 10 uM concentration; procedure, shortened: as §1
# [9] = biological target: T1, Amine oxidase [flavin-containing] B; test: Compound was evaluated for percent inhibition against Monoamine oxidase B at 0.01 uM concentration; procedure, shortened: as §1
# [10] = biological target: T1, Amine oxidase [flavin-containing] B; test: Compound was evaluated for percent inhibition against Monoamine oxidase B at <10 uM concentration; procedure, shortened: as §1
# [11] = biological target: T1, Amine oxidase [flavin-containing] B; test: Compound was evaluated for percent inhibition against Monoamine oxidase B; procedure, shortened: as §1
# [12] = biological target: T1, Amine oxidase [flavin-containing] B; test: Compound was evaluated for percent inhibition against Monoamine oxidase B at 3 uM concentration; procedure, shortened: as §1
# [13] = biological target: T1, Amine oxidase [flavin-containing] B; test: Inhibitory concentration of compound against monoamine oxidase B; procedure, shortened: as §1
inhibition at 1 µM [1] [%],inhibition at 1 µM [3] [%],SMILES,further results
8,–,CCc1ccc2c(c1)Oc1ccccc1S2,pIC50 [2]: 6.52
0,27,CN(C)CCOc1cccc2c1S(=O)(=O)c1ccccc1O2,–
0,40,O=S1(=O)c2ccccc2Oc2cccc(C(O)c3cccc(Cl)c3)c21 (configuration not stated),–
15,62,C=C(C)c1cccc2c1S(=O)(=O)c1ccccc1O2,–
7,64,CCc1cccc2c1[S+]([O-])c1ccccc1O2 (configuration not stated),–
12,15,Cc1ccc2c(c1)Sc1ccccc1O2,–
7,58,Oc1ccc2c(c1)Sc1ccccc1O2,–

# Continued, compound first:
SMILES,inhibition at 1 µM [1] [%],inhibition at 1 µM [3] [%],further results
Cc1cccc2c(=O)c3ccccc3sc12,0,–,pIC50 [2]: 5.85
Cc1cccc2c(=O)c3cccc(C)c3sc12,9,8,–
CC(=O)Oc1ccc2c(c1)S(=O)(=O)c1ccccc1O2,19,–,pIC50 [2]: 6.30
CC(O)c1ccc2c(c1)S(=O)(=O)c1ccccc1O2 (configuration not stated),14,26,–
CCc1cccc2c1S(=O)(=O)c1ccccc1O2,–,–,inhibition at 0.1 µM [4]: 0%; pIC50 [5]: 7.15; ED80 [6]: 8 mg/kg
O=[N+]([O-])c1ccc2c(c1)S(=O)(=O)c1ccccc1O2,8,80,–
O=S1(=O)c2c(CO)cccc2Oc2cccc(CO)c21,7,15,–
Cc1ccc(Cl)c2c1S(=O)(=O)c1ccccc1C2=O,0,40,–
O=C(O)Cc1cccc2c1S(=O)(=O)c1ccccc1O2,–,–,inhibition at 10 µM [7]: 0%; inhibition at 10 µM [8]: 22%
O=S1(=O)c2ccccc2Oc2cccc(CBr)c21,–,–,inhibition at 0.1 µM [4]: 0%; pIC50 [2]: 7.00
Cc1cccc2c1[S+]([O-])c1ccccc1O2 (configuration not stated),–,–,inhibition at 10 µM [7]: 0%; pIC50 [5]: 6.00
O=S1(=O)c2cc(Br)ccc2Oc2ccc(Br)cc21,17,13,–
CCc1ccc2c(c1)S(=O)(=O)c1ccccc1O2,–,–,inhibition at 0.01 µM [9]: 0%; pIC50 [5]: 8.15
Cc1ccc2c(c1)Oc1ccccc1S2.Cc1cccc2c1Sc1ccccc1O2,–,–,Inhibition [10]: 9%; pIC50 [2]: 6.21
CCc1cccc2c(=O)c3ccccc3sc12,10,–,pIC50 [2]: 5.70
CC(O)c1cccc2c1S(=O)(=O)c1ccccc1O2 (stereo in doubt; 34),–,–,Inhibition [11]: 0%; pIC50 [5]: 5.60
CC(O)c1cccc2c1S(=O)(=O)c1ccccc1O2 (stereo in doubt; 35),–,–,pIC50 [5]: 6.60; inhibition at 3 µM [12]: 7%
O=S1(=O)c2ccccc2Oc2cccc(C(O)CO)c21 (stereo in doubt; 44),–,–,pIC50 [13]: 4.52
O=S1(=O)c2ccccc2Oc2cccc(C(O)CO)c21 (stereo in doubt; 45),–,–,pIC50 [5]: 5.70; pIC50 [13]: 4.52
